Experiment [1] deals with Monoamine transporters; Norepinephrine & serotonin (Rattus norvegicus) (UniProt P31652+Q9WTR4). Briefly: Selectivity for rat NET over rat 5HTT. It counts as protein assay.
The target in experiment [2] is Norepinephrine transporter (Rattus norvegicus) (UniProt Q9WTR4). In words: Displacement of [3H]nisoxetine from NET in Sprague-Dawley rat cortical tissue at 5 uM.
The target in experiment [3] is Sodium-dependent serotonin transporter (Rattus norvegicus) (UniProt P31652). Briefly: Displacement of [3H]citalopram from 5HTT in Sprague-Dawley rat cerebrum at 10 uM.
Sodium-dependent serotonin transporter (Rattus norvegicus), sequence (P31652 whole entry): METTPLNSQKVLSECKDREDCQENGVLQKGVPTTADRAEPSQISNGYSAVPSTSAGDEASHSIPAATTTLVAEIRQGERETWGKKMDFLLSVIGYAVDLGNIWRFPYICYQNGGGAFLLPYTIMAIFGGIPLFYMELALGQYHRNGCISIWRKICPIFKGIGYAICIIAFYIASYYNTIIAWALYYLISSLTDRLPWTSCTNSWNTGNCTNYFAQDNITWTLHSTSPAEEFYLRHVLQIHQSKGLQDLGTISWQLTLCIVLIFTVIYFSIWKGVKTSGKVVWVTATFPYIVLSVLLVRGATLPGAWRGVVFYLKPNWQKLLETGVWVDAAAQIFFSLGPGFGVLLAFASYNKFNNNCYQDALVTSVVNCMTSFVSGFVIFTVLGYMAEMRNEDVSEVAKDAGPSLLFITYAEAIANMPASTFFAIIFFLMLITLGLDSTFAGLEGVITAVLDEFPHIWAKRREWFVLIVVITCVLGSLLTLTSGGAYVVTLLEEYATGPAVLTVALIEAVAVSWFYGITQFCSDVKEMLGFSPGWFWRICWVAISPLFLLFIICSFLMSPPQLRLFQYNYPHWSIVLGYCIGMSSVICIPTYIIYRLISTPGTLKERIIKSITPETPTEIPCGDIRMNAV
Experiment [4] concerns the target T1, Sodium-dependent dopamine transporter (Rattus norvegicus, UniProt P23977). In words: Displacement of [3H]WIN-35428 from DAT in Sprague-Dawley rat striatum.
Experiment [5] has as its target Norepinephrine transporter (Rattus norvegicus, UniProt Q9WTR4). In words: Displacement of [3H]nisoxetine from NET in Sprague-Dawley rat cortical tissue.
The target in experiment [6] is Monoamine transporters; Norepininephrine & dopamine (Rattus norvegicus) (UniProt P23977+Q9WTR4). In words: Selectivity for rat DAT over rat NET. It is filed as protein assay.
Experiment [7] deals with T1, Sodium-dependent dopamine transporter. Briefly: Inhibition of [3H]DA uptake at DAT in Sprague-Dawley rat striatum. A digest of the protocol:
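Uptake of [3H]dopamine into the S1 fraction of rat striatal homogenate; IC50 from curves fit by nonlinear regression.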

The target in experiment [8] is Monoamine transporters; serotonin & dopamine (Rattus norvegicus) (UniProt P31652+P23977). Briefly: Selectivity for rat DAT over rat 5HTT. It is filed as protein assay.
Monoamine transporters; serotonin & dopamine (Rattus norvegicus), sequence (P23977 whole entry, looked up): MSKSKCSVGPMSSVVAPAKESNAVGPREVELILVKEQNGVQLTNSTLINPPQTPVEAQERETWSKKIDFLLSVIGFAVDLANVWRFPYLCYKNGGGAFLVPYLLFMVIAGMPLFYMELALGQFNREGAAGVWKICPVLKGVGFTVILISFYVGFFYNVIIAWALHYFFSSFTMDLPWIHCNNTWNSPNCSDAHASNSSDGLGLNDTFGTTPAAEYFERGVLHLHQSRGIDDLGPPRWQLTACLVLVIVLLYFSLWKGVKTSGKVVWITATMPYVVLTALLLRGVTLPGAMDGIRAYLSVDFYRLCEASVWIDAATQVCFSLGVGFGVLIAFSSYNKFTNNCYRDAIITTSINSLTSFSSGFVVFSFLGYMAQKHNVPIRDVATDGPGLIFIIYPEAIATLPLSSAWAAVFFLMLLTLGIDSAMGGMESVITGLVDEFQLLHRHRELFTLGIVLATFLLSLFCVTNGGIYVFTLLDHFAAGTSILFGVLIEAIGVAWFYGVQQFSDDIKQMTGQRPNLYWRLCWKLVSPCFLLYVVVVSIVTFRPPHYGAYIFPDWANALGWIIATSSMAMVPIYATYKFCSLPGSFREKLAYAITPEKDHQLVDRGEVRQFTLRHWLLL
Monoamine transporters; serotonin & dopamine (Rattus norvegicus), sequence (P31652 whole entry, looked up): as the sequence (P31652 whole entry) above
For experiment [9], the target named is Norepinephrine transporter (Rattus norvegicus) (UniProt Q9WTR4). Briefly: Displacement of [3H]nisoxetine from NET in Sprague-Dawley rat cortical tissue at 10 uM.
For experiment [10], the target named is Sodium-dependent serotonin transporter (Rattus norvegicus, UniProt P31652). Briefly: Displacement of [3H]citalopram from 5HTT in Sprague-Dawley rat cerebrum. In outline:
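Rat cortical P2 fraction in 25 mM sodium phosphate, pH 7.7 at 0 °C; 2 nM [3H]citalopram, 3 h at 0 °C; filtration. Nonspecific binding with 1 µM clomipramine. Compounds in water, dilute DMSO or methanol (≤0.3% solvent). Data corrected for filter binding; IC50 by nonlinear regression, Ki by Cheng-Prusoff.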

Norepinephrine transporter, sequence (Q9WTR4 whole entry): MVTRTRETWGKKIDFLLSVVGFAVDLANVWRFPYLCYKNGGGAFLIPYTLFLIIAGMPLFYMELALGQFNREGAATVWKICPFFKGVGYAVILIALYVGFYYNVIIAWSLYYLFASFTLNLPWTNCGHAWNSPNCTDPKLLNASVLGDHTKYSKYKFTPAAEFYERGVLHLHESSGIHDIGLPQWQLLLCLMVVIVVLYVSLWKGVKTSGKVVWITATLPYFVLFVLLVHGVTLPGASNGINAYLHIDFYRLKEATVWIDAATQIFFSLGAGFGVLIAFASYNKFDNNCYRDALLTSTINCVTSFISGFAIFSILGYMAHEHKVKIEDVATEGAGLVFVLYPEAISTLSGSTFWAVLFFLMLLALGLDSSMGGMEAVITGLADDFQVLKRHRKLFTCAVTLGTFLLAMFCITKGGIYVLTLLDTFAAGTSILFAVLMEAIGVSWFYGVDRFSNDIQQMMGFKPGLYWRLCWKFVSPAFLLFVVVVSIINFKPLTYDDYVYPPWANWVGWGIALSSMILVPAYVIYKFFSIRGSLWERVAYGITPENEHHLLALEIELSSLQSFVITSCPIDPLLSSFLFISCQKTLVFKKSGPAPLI
Norepinephrine transporter (Rattus norvegicus), sequence (Q9WTR4 as listed by the source): as the sequence (Q9WTR4 whole entry) above
T1 sequence (P23977 whole entry): as the sequence (P23977 whole entry, looked up) above
Sodium-dependent serotonin transporter, sequence (P31652 whole entry): as the sequence (P31652 whole entry) above

`O=C1CCN2CCCC[C@@H]2[C@H]1c1ccccc1` (relative stereo): the Selectivity ratio in experiment [1] is above 2.5; in experiment [6], 4.4; in experiment [8] it was above 11. In addition, the results for the inhibition in experiment [2] and in experiment [3] were 52% and 5%, respectively. The values for the Ki in experiment [4] and in experiment [5] were 0.908 µM and 4.03 µM, respectively. The same compound returned an IC50 in experiment [7] of 12.4 µM.
As to `CO[C@@H]1CCN2CCCC[C@@H]2[C@H]1c1ccccc1`, the Selectivity ratio in experiment [1] was above 4.9; in experiment [6], 3.6; in experiment [8], above 18. The inhibition in experiment [2] turned out to be 64%; in experiment [3], 14%. Besides, the Ki in experiment [4] turned out to be 0.57 µM; in experiment [5] it was 2.04 µM. In addition, the IC50 in [7] was determined as 1.85 µM.
As to `c1ccc(CC2CCCCN2)cc1` (configuration not stated), the results for the inhibition in [9] and in experiment [3] were 36% and 22%, respectively. Also, in [4], the affinity, expressed as Ki, was 6.36 µM. Besides, the half-maximal inhibitory concentration (IC50) in experiment [7] turned out to be 8.8 µM. Moreover, the Selectivity ratio in experiment [8] is above 1.6.
In the case of `O[C@@H]1CCN2CCCC[C@@H]2[C@H]1c1ccccc1`, the inhibition in [2] was determined as 23.7%; in experiment [3], 1%. In [4], this compound showed an inhibition constant (Ki) of 6.25 µM. For the same compound, the figures for the Selectivity ratio in experiment [6] and in experiment [8] were above 0.8 and above 1.6, respectively. In [7], this compound displayed a half-inhibitory concentration (IC50) of 10.7 µM.
Take `O=C1CC[C@H](c2ccccc2)[C@H]2CCCCN12`: the Selectivity ratio was below 0.7 in experiment [1], above 0.76 in experiment [6] and 0.54 in experiment [8]. The inhibition in experiment [2] was 11%. In [7], this compound gave a 50% inhibitory concentration (IC50) of 8.49 µM. The compound also had a Ki in [10] of 3.55 µM.
Take `CCN1CCCC[C@@H]1[C@H](C)c1ccccc1` (relative stereo): the inhibition in [2] worked out at 8.3%; in experiment [3], 11%. This compound had a Ki in experiment [4] of 7.61 µM. Besides, the Selectivity ratio in experiment [6] is above 0.66; in experiment [8] it was above 1.3. In experiment [7], half-maximal inhibition (IC50) required 7.96 µM.
Turning to `Clc1ccccc1[C@H]1CCCN2CCCC[C@H]12` (relative stereo), the results for the Selectivity ratio in [1], in experiment [6] and in experiment [8] were 0.67, 5.7 and 3.8, respectively. For the same compound, the inhibition in experiment [2] is 58%. Further, the values for the inhibition constant Ki in [4], in experiment [5] and in experiment [10] were 0.48 µM, 2.75 µM and 1.84 µM, respectively. Inhibition in experiment [7] was half-maximal at 1.26 µM (IC50).

Values taken from ChEMBL document CHEMBL1143672, “Synthesis and pharmacology of site-specific cocaine abuse treatment agents: restricted rotation analogues of methylphenidate” (J Med Chem, 2007).
